Measured values reported in ChEMBL document CHEMBL1132285, “The presence of substituents on the aryl moiety of the aryl phosphoramidate derivative of d4T enhances anti-HIV efficacy in cell culture: A structure-activity relationship” (J Med Chem, 1999).

Experiments:
CCRF-CEM [1] = assay: In vitro effective compound concentration required to protect CEM/TK cells against the cytopathogenicity of HIV-2; settings: Homo sapiens
CCRF-CEM [2] = assay: In vitro effective compound concentration required to protect CEM/O cells against the cytopathogenicity of HIV-1; format: functional, cell-based; settings: Homo sapiens
How it was run: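 CEM/0 cells at 250 000 cells/mL were infected with HIV-1 (~20 CCID50/mL) or HIV-2 strain ROD (~100 CCID50/mL), then mixed 1:1 with compound dilutions. After 4 days at 37 °C, giant cell formation was scored. EC50 is the concentration inhibiting HIV-induced giant cell formation by 50%. Values are means of 2–4 independent experiments.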

EC50 (CCRF-CEM [1]): 33 µM
EC50 (CCRF-CEM [2]): 0.651 µM
Structure (SMILES): Cc1cn([C@H]2C=C[C@@H](CO)O2)c(=O)[nH]c1=O [STAVUDINE]
